# From article PMC3105124 (Brain research, 2011)
# pEC50, pKi: −log10 of the molar value. Read-outs that look alike come from different tables or passages of the source. Marks after values point to notes of the source that are not given here.
# How the values were obtained:
# [1] = test system: L5/L6 spinal nerve ligated male Sprague Dawley rats; assay: Mechanical hypersensitivity; assay type: in vivo, rat; details: for AUC, paw withdrawal threshold (mechanical): vehicle AUC=22.07 ± 3.02
# [2] = test system: L5/L6 spinal nerve ligated male Sprague Dawley rats; assay: Thermal hypersensitivity; assay type: in vivo, rat; details: for AUC, paw withdrawal latency (thermal): vehicle AUC=55.52 ± 2.74; for effect on thermal hyperalgesia compared to vehicle or post injury baseline: morphine (10 mg), all time-points and total AUC
# male Sprague Dawley rats [3] = assay type: in vivo, rat
# Outline: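 CCK-8sulf (30 ng/0.5 μL, in water) went into the RVM 10 min before. Naloxone (10 mg/kg sc, saline) was given 20 min before. Radiant heat to the plantar hind paw gave withdrawal latency, compared with baseline.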
# [4] = target: human δ opioid receptor (hDOR) (Homo sapiens, UniProt P41143); details: ref Agnes et al., 2008, cited from earlier work
# [5] = target: rat μ opioid receptor (MOR) (Rattus norvegicus, UniProt P33535); details: ref Agnes et al., 2008, cited from earlier work
# [6] = test system: sham-operated male Sprague Dawley rats; assay: Thermal paw withdrawal latency in sham-operated animals, intrathecal; assay type: in vivo, rat; details: 45 min time point
# Outline: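 Sham rats had the L5/L6 nerves exposed without ligation, then 5–7 days recovery. An intrathecal catheter ending at the lumbar cord was placed under ketamine/xylazine, with 5–7 days recovery. Test compound in 33% EtOH/water was injected in 5 μL with a 9 μL saline flush. Radiant heat was focused on the ipsilateral hind paw, and latencies were read blinded every 15 min for 60 min. In crossovers, vehicle rats were redosed ≥5 h later.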
# CCK-2 receptor = details: read-out: Ki at the CCK-2 receptor; ref Agnes et al., 2008; cited from earlier work
# μ opioid receptor = details: read-out: Ki at the μ opioid receptor; ref Agnes et al., 2008; cited from earlier work
# δ opioid receptor = details: read-out: Ki at the δ opioid receptor; ref Agnes et al., 2008; cited from earlier work
# CCK-1 receptor = details: read-out: Ki at the CCK-1 receptor; ref Agnes et al., 2008; cited from earlier work
# male Sprague Dawley rats [7] = assay: Rotarod test for motor impairment or sedation, intrathecal; assay type: in vivo, rat; details: 180 s cutoff
# [8] = test system: L5/L6 spinal nerve ligated male Sprague Dawley rats; assay type: in vivo, rat
# mu opioid receptor = details: ref Agnes et al., 2008; Hruby et al., 2003; cited from earlier work
# delta opioid receptor = details: ref Agnes et al., 2008; Hruby et al., 2003; cited from earlier work
# [9] = 30 μg/5μL intrathecal (gabapentin 30 μg)
# rat μ opioid receptor (MOR), sequence (P33535 whole entry): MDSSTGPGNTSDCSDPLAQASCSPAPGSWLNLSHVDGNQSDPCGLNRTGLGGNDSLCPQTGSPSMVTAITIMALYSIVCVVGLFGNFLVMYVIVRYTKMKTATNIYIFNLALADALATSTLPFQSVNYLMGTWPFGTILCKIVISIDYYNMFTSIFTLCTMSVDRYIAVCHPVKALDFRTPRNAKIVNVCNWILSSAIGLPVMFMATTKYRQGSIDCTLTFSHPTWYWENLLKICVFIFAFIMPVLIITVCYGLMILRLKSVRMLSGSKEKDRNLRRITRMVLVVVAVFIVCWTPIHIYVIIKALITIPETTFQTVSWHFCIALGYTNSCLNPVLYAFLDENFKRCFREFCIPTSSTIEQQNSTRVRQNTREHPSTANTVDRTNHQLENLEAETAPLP
# human δ opioid receptor (hDOR), sequence (P41143 whole entry): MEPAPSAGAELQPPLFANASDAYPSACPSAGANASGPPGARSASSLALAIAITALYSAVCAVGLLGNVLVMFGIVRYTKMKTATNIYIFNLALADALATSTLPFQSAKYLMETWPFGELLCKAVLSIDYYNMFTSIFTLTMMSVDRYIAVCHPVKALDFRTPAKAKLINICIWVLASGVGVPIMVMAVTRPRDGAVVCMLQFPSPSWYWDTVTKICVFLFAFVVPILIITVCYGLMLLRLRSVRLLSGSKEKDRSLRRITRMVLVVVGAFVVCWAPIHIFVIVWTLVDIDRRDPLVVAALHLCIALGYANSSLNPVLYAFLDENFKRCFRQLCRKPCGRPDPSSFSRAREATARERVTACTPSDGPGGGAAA
molecule,measurement,setting,value
"NCC1(CC(=O)O)CCCCC1 [gabapentin, reference compound]","AUC, paw withdrawal threshold (mechanical)",[1]; [9],25.97 ± 6.68
same,"AUC, paw withdrawal latency (thermal)",[2]; gabapentin (30 mg) intrathecal,104.72 ± 11.01
same,effect on thermal hyperalgesia compared to vehicle or post injury baseline,[2]; gabapentin (30 mg) intrathecal,significant efficacy
H-Tyr^1-DNle^2-Gly^3-Trp^4-Nle^5-Asp^6-Phe^7-NH2 [RSA 504],Paw Withdrawal Latency (Sec ± SEM),male Sprague Dawley rats [3]; RVM 60 ng/0.5μl with pre-administration (−10min) of CCK-8sulf (RVM; 30 ng/0.5 μL),22.35^† Sec
same,effect on CCK-8 induced thermal hypersensitivity,"male Sprague Dawley rats [3]; RVM administration, effect not significantly attenuated by naloxone",reversed the CCK-8 hypersensitivity
same,pEC50,[4]; read-out: EC50 in GTP-γ-S binding assay at hDOR,8.26
same,Emax in GTP-γ-S binding assay at hDOR,[4],81 nM
same,pEC50,[5]; read-out: EC50 in GTP-γ-S binding assay at MOR,9.33
same,Emax in GTP-γ-S binding assay at MOR,[5],110 nM
same,paw withdrawal latencies in sham animals,[6],significantly increased
same,pKi,CCK-2 receptor,7.80
same,attenuation of mechanical hypersensitivity compared to vehicle,[1]; 3 μg/5μL intrathecal,No significance
same,attenuation of mechanical hypersensitivity compared to post-injury baseline,"[1]; 3 μg/5μL intrathecal, 15, 30 and 45 min post administration",Significant attenuation
same,"AUC, paw withdrawal threshold (mechanical)",[1]; 3 μg/5μL intrathecal,32.53 ± 4.39
same,attenuation of mechanical hypersensitivity compared to vehicle,[1]; 10 μg/5μL and 30 μg/5μL intrathecal (RSA 504: 30 min; RSA 601: all time points),significant attenuation
same,"AUC, paw withdrawal threshold (mechanical)",[1]; 10 μg/5μL intrathecal (morphine 10 μg),39.38 ± 3.17
same,"AUC, paw withdrawal threshold (mechanical)",[1]; [9],44.80 ± 4.93
same,"A50, antiallodynic dose response curve","[1]; intrathecal, peak effect 30 min, day 7 after SNL, von Frey",4.67 μg/5μL
same,attenuation of thermal hyperalgesia compared to vehicle,[2]; 1 μg/5μL intrathecal,did not produce a significant effect
same,attenuation of thermal hyperalgesia compared to vehicle and post-injury baseline,"[2]; 10 μg/5μL and 30 μg/5μL intrathecal, 30 min time point",significantly attenuated
same,"AUC, paw withdrawal latency (thermal)",[2]; 10 μg/5μL intrathecal,83.61 ± 6.40
same,"AUC, paw withdrawal latency (thermal)",[2]; 30 μg/5μL intrathecal,111.10 ± 7.97
same,"A50, antihyperalgesic dose response curve","[2]; intrathecal, peak effect 30 min, day 7 after SNL",6.09 μg/5μL
same,pKi,μ opioid receptor,7.57
same,pKi,δ opioid receptor,7.64
same,pKi,CCK-1 receptor,7.95
same,motor impairment or sedation on the rotarod,male Sprague Dawley rats [7],did not result in motor impairment
same,antinociceptive tolerance (day 7 A50 compared to day one),[8]; intrathecal administration over 7 days,not significantly different
same,"A50, reconstructed antihyperalgesic dose response curve, day 7","[8]; intrathecal, 30 min, day 7 after 30 μg/5μL/day for 6 days (14 days after SNL)",6.45 μg/5μL
same,"A50, antihyperalgesic dose response curve, day one","[8]; intrathecal, 30 min, treatment day 1 (7 days after SNL)",5.89 μg/5μL
same,in vitro activity in GPI for mu opioid receptor activity,mu opioid receptor,210 nM
same,in vitro activity in the MVD for delta opioid receptor activity,delta opioid receptor,23 nM
"CN1CC[C@]23c4c5ccc(O)c4O[C@H]2[C@@H](O)C=C[C@H]3[C@H]1C5 [morphine, reference compound]",Paw Withdrawal Latency (Sec ± SEM),male Sprague Dawley rats [3]; RVM 60 ng/0.5μl with pretreatment (−20min) of naloxone (subcutaneous; 10mg/kg),18.70** Sec
same,effect on thermal hyperalgesia compared to vehicle or post injury baseline,[2]; gabapentin (30 mg) intrathecal,significant efficacy
